# Experimental data reported in ChEMBL document CHEMBL1221338, “New antitumoral agents I: In vitro anticancer activity and in vivo acute toxicity of synthetic 1,5-bis(4-hydroxy-3-methoxyphenyl)-1,4-pentadien-3-one and derivatives” (Bioorg Med Chem, 2010).
# pIC50: −log10 of the molar value.
# Tests used:
# [1] = Antitumor activity against human NCI/ADR cells after 48 hrs by SRB assay; format: functional, cell-based; settings: NCI/ADR-RES
# How it was run: (§1)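 Human tumor lines in medium with 5% FBS and gentamicin, exposed in 96-well plates to four concentrations given in DMSO for 48 h at 37 °C, 5% CO₂. Cells fixed with trichloroacetic acid (added as 50% solution) for 30 min at 4 °C, washed, dried, stained with sulphorhodamine B. Protein content read at 540 nm.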
# [2] = tested on: MCF7; experiment: Antitumor activity against human MCF7 cells after 48 hrs by SRB assay; format: functional, cell-based; settings: MCF7, 48 h; how it was run: as §1
# [3] = tested on: HT-29; experiment: Antitumor activity against human HT-29 cells after 48 hrs by SRB assay; format: functional, cell-based; settings: HT-29, 48 h; how it was run: as §1
# [4] = Antitumor activity against human 786-O cells after 48 hrs by SRB assay; format: functional, cell-based; settings: 786-0, 48 h; how it was run: as §1
# [5] = tested on: K562; experiment: Antitumor activity against human K562 cells after 48 hrs by SRB assay; format: functional, cell-based; settings: K562, 48 h; how it was run: as §1
# [6] = tested on: NCI-H460; experiment: Antitumor activity against human NCI-H460 cells after 48 hrs by SRB assay; format: functional, cell-based; settings: NCI-H460, 48 h; how it was run: as §1
# [7] = tested on: PC-3; experiment: Antitumor activity against human PC3 cells after 48 hrs by SRB assay; format: functional, cell-based; settings: PC-3, 48 h; how it was run: as §1
# [8] = tested on: OVCAR-3; experiment: Antitumor activity against human OVCAR-3 cells after 48 hrs by SRB assay; format: functional, cell-based; settings: OVCAR-3, 48 h; how it was run: as §1
# [9] = tested on: UACC-62; experiment: Antitumor activity against human UACC62 cells after 48 hrs by SRB assay; format: functional, cell-based; settings: UACC-62, 48 h; how it was run: as §1
# [10] = tested on: B16-F10; experiment: Antiproliferative activity against mouse B16F10 cells after 24 hrs by MTT assay; format: functional, cell-based; settings: B16-F10, 24 h
# How it was run: (§2)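 Murine tumor cells grown to confluence, then exposed for 24 h to a range of concentrations diluted in Miglyol 810, with a Miglyol-only diluent control. MTT (5 mg/ml stock) added for 3 h at 37 °C, 5% CO₂. Plates centrifuged, supernatant removed, formazan dissolved in DMSO, absorbance read at 540 nm.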
# [11] = Antiproliferative activity against mouse macrophages after 24 hrs by MTT assay; format: cell-based; settings: Macrophage
# How it was run: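 Peritoneal macrophages lavaged from anesthetized normal Balb-C mice with heparinized saline. Cells pelleted, resuspended in RPMI-1640 with 10% FBS at 10⁶/ml, plated, and exposed for 24 h to compound dilutions in Miglyol 810, with a diluent control. MTT (5 mg/ml stock) for 3 h at 37 °C, formazan dissolved in DMSO, read at 540 nm.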
# [12] = tested on: L1210; experiment: Antiproliferative activity against mouse L1210 cells after 24 hrs by MTT assay; format: functional, cell-based; settings: L1210, 24 h; how it was run: as §2
# [13] = Toxicity in Swiss albino mouse for 14 days; format: organism-based; settings: in vivo
# How it was run: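 Male albino Swiss mice (~25 g; 20 animals split equally into treated and control groups), acclimatised at least 7 days and fasted 12 h. Single intraperitoneal dose of 1, 2.5 or 5 g/kg body weight. Deaths and signs of toxicity observed for at least 14 days. LD50 by Litchfield and Wilcoxon's method; OECD425 protocol.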
Compound,pIC50 [1],pIC50 [2],pIC50 [3],pIC50 [4],pIC50 [5],pIC50 [6],pIC50 [7],pIC50 [8],pIC50 [9],pIC50 [10],pIC50 [11],pIC50 [12],LD50 at 336 h [13]
COc1cc(/C=C/C(=O)/C=C/c2ccc(OCC=C(C)C)c(OC)c2)ccc1OCC=C(C)C,5.14,4.74,5.39,5.10,5.32,4.47,4.22,4.52,4.51,,,,
COc1cc(/C=C/C(/C=C/c2ccc(O)c(OC)c2)=C(C#N)C#N)ccc1O,5.53,5.28,5.47,5.15,5.12,5.16,5.37,3.94,5.48,,,,
COc1cc(/C=C/C(=O)/C=C/c2ccc(O)c(OC)c2)ccc1O,6.08,6.92,5.64,5.70,5.74,5.82,5.90,5.66,7.05,4.67,4.29,4.25,8540 mg/kg
COc1ccc(/C=C/C(=O)/C=C/c2ccc(OC)c(OC)c2)cc1OC,5.63,5.70,5.61,5.47,5.74,5.73,5.63,5.63,5.67,,,,
COc1cc(/C=C/C(=O)/C=C/c2ccc(OC(C)=O)c(OC)c2)ccc1OC(C)=O,5.51,5.96,5.83,6.18,5.85,5.77,6.02,5.86,5.37,3.66,3.56,3.61,3680 mg/kg
